The text below walks through data of PMC5905822 (International Journal of Nanomedicine, 2018).

For one series, the system named is rat liver microsomes. The note with it: cited from earlier work.
In a further series the test system is human liver microsomes. The note with it: cited from earlier work.
Series [1] can be described thus: Plasma pharmacokinetics in rats after intravenous injection. In kind it is in vivo, Sprague Dawley (SD) rats. Summed up:
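Male SD rats (220–250 g), fasted overnight and randomized (n=6/group), got 6 mg/kg iv of free or lipid-carrier-formulated ester. An automated collector drew blood at 2–300 min, with saline volume replacement. Plasma was prepared cold and stored at −80°C, then extracted with ice-cold acetonitrile plus internal standard, dried under nitrogen and reconstituted in methanol. LC-MS measured the parent ester and its hydrolysed metabolite.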

In the case of `CC1(C)C2CCC1(C)C(OC(=O)C(O)Cc1ccc(O)c(O)c1)C2` (stereo not shown) [DBZ, 1,7,7-trimethylbicyclo[2.2.1]heptan-2-yl 3-[3,4-dihydroxyphenyl]-2-hydroxy-propanoate], the “Metabolism by the liver microsomal enzymes” value in the series with rat liver microsomes and with human liver microsomes was “metabolized quickly” throughout. Further, the “MRT0–∞ of plasma DBZ” value in series [1] (analyte DBZ, rats, intravenous, 6 mg/kg) is reported as 0.149±0.015 H. Moreover, the “Elimination from the blood circulation after injection” value in series [1] (preliminary pharmacokinetic studies in rats) is reported as “eliminated quickly”.
